Common to all, as to format: functional
Experiment [1] concerns Pseudomonas aeruginosa. Briefly: Antagonist activity at Pseudomonas aeruginosa QSIS2 LasR-mediated quorum sensing co-expressing SacB1 assessed as inhibition of 3-oxo-C12-HSL-induced luminescence at 0.5 mM after 24 hrs by reporter gene assay. For orientation: Reporter assays use an easily measured gene product as a stand-in for the process of interest.
The target of experiment [2] is T1, Transcriptional activator protein LuxR (Aliivibrio fischeri) (UniProt P12746).
T1 sequence (whole entry): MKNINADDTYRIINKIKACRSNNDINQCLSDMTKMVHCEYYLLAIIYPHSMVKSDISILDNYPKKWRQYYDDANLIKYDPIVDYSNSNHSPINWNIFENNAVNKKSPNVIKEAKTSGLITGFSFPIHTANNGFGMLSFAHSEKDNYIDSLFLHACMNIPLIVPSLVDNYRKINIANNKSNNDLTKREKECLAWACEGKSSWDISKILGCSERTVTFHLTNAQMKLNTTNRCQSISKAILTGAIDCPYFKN
Briefly: Antagonist activity at Vibrio fischeri LuxR-mediated quorum sensing expressed in Escherichia coli JB523 assessed as inhibition of C6-HSL-induced GFP expression at 1 mM after 24 hrs by reporter gene assay. Summed up:
(§1)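 JB523 GFP biosensor in LB/0.4% NaCl at OD590 0.1 with tetracycline 100 µg/ml final; compounds co-added with C6-HSL (5 µM). Plates kept 24 h at 30 °C, then GFP read at 485/510 nm. Each compound tested in twelve wells, assay repeated at least three times.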

For experiment [3], the system named is Pseudomonas aeruginosa. Put plainly: Agonist activity at Pseudomonas aeruginosa QSIS2 LasR-mediated quorum sensing co-expressing SacB1 assessed as luminescence at 0.25 mM after 24 hrs by reporter gene assay.
Experiment [4] addresses T1, Transcriptional activator protein LuxR (Aliivibrio fischeri). Put plainly: Agonist activity at Vibrio fischeri LuxR-mediated quorum sensing expressed in Escherichia coli JB523 assessed as GFP expression at 1 mM after 24 hrs by reporter gene assay. An outline of the steps:
(§2)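 E. coli JB523 (pJBA130, luxR-PluxI–GFP) overnight culture diluted to OD590 0.1 in LB with 0.4% NaCl, tetracycline 100 µg/ml final. Compounds 100–1000 µM added without signal; C6-HSL (5 µM) as positive control, water as negative. 24 h at 30 °C; GFP fluorescence ex 485/em 510 nm. Twelve wells per compound, ≥3 repeats.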

The target is the same in experiment [5]. Put plainly: Agonist activity at Vibrio fischeri LuxR-mediated quorum sensing expressed in Escherichia coli JB523 assessed as GFP expression at 0.25 mM after 24 hrs by reporter gene assay. An outline of the steps: as §2
For experiment [6], the system named is Pseudomonas aeruginosa. Briefly: Antagonist activity at Pseudomonas aeruginosa QSIS2 LasR-mediated quorum sensing co-expressing SacB1 assessed as inhibition of 3-oxo-C12-HSL-induced luminescence at 0.25 mM […] by reporter gene assay.
Experiment [7] addresses T1, Transcriptional activator protein LuxR (Aliivibrio fischeri). Put plainly: Antagonist activity at Vibrio fischeri LuxR-mediated quorum sensing expressed in Escherichia coli JB523 assessed as inhibition of C6-HSL-induced GFP expression after 24 hrs by reporter gene assay. An outline of the steps: as §1
Another experiment has as its system Escherichia coli. Briefly: Antibacterial activity against Escherichia coli JB523 after 20 hrs by broth microdilution assay. The settings on record: JB523, 20 h. An outline of the steps: (§3)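 EUCAST broth microdilution in triplicate, inoculum about 5 × 10^5 CFU/ml. Incubated 20 h at 37 °C, then OD590 read. Compounds from 100 mM DMSO stocks, diluted in water.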
A general note: In broth dilution the organism is exposed to a series of concentrations in liquid medium.

The target of experiment [8] is T1, Transcriptional activator protein LuxR (Aliivibrio fischeri). Briefly: Antagonist activity at Vibrio fischeri LuxR-mediated quorum sensing expressed in Escherichia coli JB523 assessed as inhibition of C6-HSL-induced GFP expression at 0.1 mM after 24 hrs by reporter gene assay. Summed up: as §1
Another experiment deals with Burkholderia cenocepacia. Put plainly: Antibacterial activity against Burkholderia cenocepacia LMG16656 after 20 hrs by broth microdilution assay. The settings on record: LMG16656, 20 h. An outline of the steps:
as §3

Experiment [9] relates to Pseudomonas aeruginosa. Put plainly: Agonist activity at Pseudomonas aeruginosa QSIS2 LasR-mediated quorum sensing co-expressing SacB1 assessed as luminescence after 24 hrs by reporter gene assay.
The test system of experiment [10] is Pseudomonas aeruginosa. Briefly: Agonist activity at Pseudomonas aeruginosa QSIS2 LasR-mediated quorum sensing co-expressing SacB1 assessed as luminescence at 0.1 mM after 24 hrs by reporter gene assay.
Experiment [11] deals with Pseudomonas aeruginosa. Put plainly: Agonist activity at Pseudomonas aeruginosa QSIS2 LasR-mediated quorum sensing co-expressing SacB1 assessed as luminescence at 0.5 mM after 24 hrs by reporter gene assay.
The subject of experiment [12] is Pseudomonas aeruginosa. Briefly: Antibacterial activity against Pseudomonas aeruginosa QSIS2 after 20 hrs by broth microdilution assay. As to conditions: QSIS2, 20 h. An outline of the steps: as §3
In experiment [13] the target is T1, Transcriptional activator protein LuxR (Aliivibrio fischeri). Put plainly: Agonist activity at Vibrio fischeri LuxR-mediated quorum sensing expressed in Escherichia coli JB523 assessed as GFP expression at 0.5 mM after 24 hrs by reporter gene assay. Summed up: as §2
The target is the same in experiment [14]. Briefly: Antagonist activity at Vibrio fischeri LuxR expressed in Escherichia coli JB523 assessed as inhibition of C6-HSL-induced GFP expression at 0.5 mM after 24 hrs by reporter gene assay. Summed up:
as §1

Experiment [15] concerns Pseudomonas aeruginosa. Put plainly: Agonist activity at Pseudomonas aeruginosa QSIS2 LasR-mediated quorum sensing coexpressing SacB1 assessed as […] by reporter gene assay.
For experiment [16], the system named is Pseudomonas aeruginosa. Put plainly: Antagonist activity at Pseudomonas aeruginosa QSIS2 LasR-mediated quorum sensing co-expressing SacB1 assessed as inhibition of 3-oxo-C12-HSL-induced luminescence at 1 mM […] by reporter gene assay.
Experiment [17] deals with T1, Transcriptional activator protein LuxR (Aliivibrio fischeri). Put plainly: Agonist activity at Vibrio fischeri LuxR-mediated quorum sensing expressed in Escherichia coli JB523 assessed as GFP expression at 0.1 mM after 24 hrs by reporter gene assay. Summed up: as §2
In experiment [18] the test system is Pseudomonas aeruginosa. Briefly: Antagonist activity at Pseudomonas aeruginosa QSIS2 LasR-mediated quorum sensing co-expressing SacB1 assessed as inhibition of 3-oxo-C12-HSL-induced luminescence at 0.1 mM after 24 hrs by reporter gene assay.
In experiment [19] the test system is Pseudomonas aeruginosa. Briefly: Antibacterial activity against Pseudomonas aeruginosa PAO1 after 20 hrs by broth microdilution assay. As to conditions: PAO1, 20 h. Summed up:
as §3

≈ marks a conversion by molar mass, not a printed value. Calls of active or inactive are those of the source.

As a reminder, the inhibition is the percentage by which the read-out fell short of the control. Broadly, the MIC is the smallest concentration in the dilution series that meets the test's criterion for growth inhibition. High values mean a need for much substance, low ones inhibition by little substance.

For `CCCCCCCCCCc1cn(C2CCOC2=O)nn1` (stereo not drawn), the inhibition in the experiment on Pseudomonas aeruginosa [1] was 15%; in experiment [2] it was 31.9%; with Pseudomonas aeruginosa [6] it was 8.1%; in experiment [7], “Dose-dependent effect”; in [8] it was 12.4%; in experiment [14], 28%. Moreover, the values for the inhibition with Pseudomonas aeruginosa [16] and in the experiment on Pseudomonas aeruginosa [18] were 21.9% and 7%, respectively. For the same compound, the Activity in the experiment on Pseudomonas aeruginosa [3] was 31.4%; in the experiment on Pseudomonas aeruginosa [9] it was “Dose-dependent effect”; in the experiment on Pseudomonas aeruginosa [10], 32.1%; in the experiment on Pseudomonas aeruginosa [11], 38%; in the experiment on Pseudomonas aeruginosa [15], 57.2%. Further, the result in experiment [4], in [5], in experiment [13] and in [17] was inactive. Also, the MIC in the experiment on Escherichia coli, in the experiment with Burkholderia cenocepacia, against Pseudomonas aeruginosa [12] and with Pseudomonas aeruginosa [19] was 2.5 mM (≈ 734 µg/mL) throughout.
As for `CCCCCCCc1cn(C2CCOC2=O)nn1` (stereo not drawn), the inhibition result with Pseudomonas aeruginosa [1], with Pseudomonas aeruginosa [6], with Pseudomonas aeruginosa [16] and in the experiment on Pseudomonas aeruginosa [18] was “inactive” each time. Moreover, the inhibition in experiment [2] is 39%; in [7], “Dose-dependent effect”; in experiment [8], 13.7%; in experiment [14], 34.6%. Further, the outcome (in the experiment with Pseudomonas aeruginosa [3]; with Pseudomonas aeruginosa [10]; in the experiment on Pseudomonas aeruginosa [11]; in the experiment on Pseudomonas aeruginosa [15]; in experiment [17]) was inactive. The Activity in experiment [4] came to 17.6%; in experiment [5] it was 8%; in experiment [13], 12.2%. Further, the minimum inhibitory concentration (MIC) in the experiment with Escherichia coli, in the experiment on Burkholderia cenocepacia, against Pseudomonas aeruginosa [12] and in the experiment with Pseudomonas aeruginosa [19] was 5 mM (≈ 1260 µg/mL) in each case.
Turning to `CCCCc1cn(C2CCOC2=O)nn1` (stereo not drawn), the inhibition result with Pseudomonas aeruginosa [1], in the experiment with Pseudomonas aeruginosa [6], with Pseudomonas aeruginosa [16] and in the experiment on Pseudomonas aeruginosa [18] was “inactive” each time. Further, the inhibition in experiment [2] was 27.9%; in experiment [7], “Dose-dependent effect”; in experiment [8] it was 12.7%; in experiment [14], 22.5%. Moreover, the result (in the experiment on Pseudomonas aeruginosa [3]; in [5]; in the experiment with Pseudomonas aeruginosa [10]; with Pseudomonas aeruginosa [11]; in the experiment with Pseudomonas aeruginosa [15]; in [17]) was inactive. In addition, the results for the Activity in [4] and in experiment [13] were 17.3% and 11.6%, respectively. For the same compound, the MIC against Escherichia coli, in the experiment with Burkholderia cenocepacia, against Pseudomonas aeruginosa [12] and against Pseudomonas aeruginosa [19] was 5 mM (≈ 1050 µg/mL) each time.
For `CCCCCc1cn(C2CCOC2=O)nn1` (stereo not drawn), the inhibition result in the experiment on Pseudomonas aeruginosa [1], with Pseudomonas aeruginosa [6], in the experiment with Pseudomonas aeruginosa [16] and in the experiment on Pseudomonas aeruginosa [18] was “inactive” each time. Moreover, the inhibition in experiment [2] is 35.1%; in [7] it was “Dose-dependent effect”; in experiment [8], 9%; in experiment [14], 27.5%. In addition, the result (in the experiment with Pseudomonas aeruginosa [3]; with Pseudomonas aeruginosa [10]; in the experiment on Pseudomonas aeruginosa [11]; in the experiment on Pseudomonas aeruginosa [15]; in experiment [17]) was inactive. In addition, the Activity in experiment [4] was determined as 25.9%; in experiment [5], 5.7%; in experiment [13], 16.3%. For the same compound, the MIC in the experiment with Escherichia coli, in the experiment on Burkholderia cenocepacia, with Pseudomonas aeruginosa [12] and against Pseudomonas aeruginosa [19] was 5 mM (≈ 1120 µg/mL) throughout.
As to `O=C1OCCC1n1cc(Cc2ccccc2)nn1` (stereo not drawn), the inhibition entry with Pseudomonas aeruginosa [1], in the experiment with Pseudomonas aeruginosa [6] and in the experiment with Pseudomonas aeruginosa [18] was “inactive” each time. For the same compound, the inhibition in [2] is 34.4%; in experiment [7] it was “Dose-dependent effect”; in [8], 6.3%; in experiment [14], 29.6%; with Pseudomonas aeruginosa [16] it was 49.9%. In addition, the Activity is 31.1% in the experiment with Pseudomonas aeruginosa [3]; “Dose-dependent effect” in the experiment with Pseudomonas aeruginosa [9]; 19.1% in the experiment with Pseudomonas aeruginosa [10]; 39.7% in the experiment with Pseudomonas aeruginosa [11]; 67.5% in the experiment with Pseudomonas aeruginosa [15]. For the same compound, the result in experiment [4], in experiment [5], in [13] and in experiment [17] was inactive. Moreover, the MIC in the experiment with Escherichia coli, in the experiment on Burkholderia cenocepacia, in the experiment on Pseudomonas aeruginosa [12] and in the experiment with Pseudomonas aeruginosa [19] was 5 mM (≈ 1220 µg/mL) each time.
Regarding `O=C1OCCC1n1cc(-c2ccccc2)nn1` (stereo not drawn), the inhibition result (in the experiment on Pseudomonas aeruginosa [1]; with Pseudomonas aeruginosa [6]; in experiment [8]; in the experiment with Pseudomonas aeruginosa [16]; with Pseudomonas aeruginosa [18]) was “inactive” each time. Also, the inhibition in experiment [2] was 26.9%; in [7] it was “Dose-dependent effect”; in experiment [14], 24.5%. The outcome (in the experiment on Pseudomonas aeruginosa [3]; in [5]; in the experiment with Pseudomonas aeruginosa [10]; in experiment [13]; in [17]) was inactive. Besides, the Activity was 12.8% in experiment [4], “Dose-dependent effect” in the experiment on Pseudomonas aeruginosa [9], 14.4% with Pseudomonas aeruginosa [11] and 22.2% with Pseudomonas aeruginosa [15]. Besides, the MIC against Escherichia coli stood at 10 mM (≈ 2290 µg/mL); against Burkholderia cenocepacia it was 5 mM (≈ 1150 µg/mL); against Pseudomonas aeruginosa [12] it was 5 mM (≈ 1150 µg/mL); with Pseudomonas aeruginosa [19] it was 5 mM (≈ 1150 µg/mL).
As to `CCCCCCc1cn(C2CCOC2=O)nn1` (stereo not drawn), the inhibition result in the experiment with Pseudomonas aeruginosa [1], in the experiment with Pseudomonas aeruginosa [6], in the experiment on Pseudomonas aeruginosa [16] and in the experiment with Pseudomonas aeruginosa [18] was “inactive” each time. For the same compound, the inhibition in experiment [2] was 34.3%; in [7], “Dose-dependent effect”; in experiment [8], 11.6%; in [14], 23.2%. In addition, the result (in the experiment with Pseudomonas aeruginosa [3]; with Pseudomonas aeruginosa [10]; in the experiment with Pseudomonas aeruginosa [11]; with Pseudomonas aeruginosa [15]; in [17]) was inactive. Also, the Activity in experiment [4] is 32.7%; in experiment [5] it was 10%; in [13], 17.5%. Also, the MIC against Escherichia coli, in the experiment with Burkholderia cenocepacia, in the experiment with Pseudomonas aeruginosa [12] and against Pseudomonas aeruginosa [19] was 5 mM (≈ 1190 µg/mL) each time.

For the origin of these results see ChEMBL document CHEMBL2062523, “Synthesis and evaluation of the quorum sensing inhibitory effect of substituted triazolyldihydrofuranones” (Bioorg Med Chem, 2012).
